Results from the EternaBench riboswitch data.

Test system: MS2 coat protein
Assay: apparent Kd, MS2 coat protein; higher = weaker binding; RNA-MaP array; theophylline 2 mM where present
Summary of the method: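 Green signal from SNAP-549-labelled MS2 coat protein was normalised to red-channel RNA signal and to the median Fmax of control clusters. The protein was titrated from 0.7 or 1.5 nM, doubling to 3 µM, without and then with constant ligand, over designs transcribed by stalled E. coli RNA polymerase on Illumina sequencing-chip clusters, in 100 mM Tris-HCl pH 7.5, 80 mM KCl, 4 mM MgCl2, BSA, DTT, yeast tRNA and Tween-20. The apparent Kd is the median of filtered per-cluster binding-curve fits.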

[1] = designed as: OFF switch for theophylline, no ligand
[2] = ligand present: theophylline, designed as: OFF switch for theophylline
[3] = designed as: ON switch for theophylline, no ligand
[4] = ligand present: theophylline, designed as: ON switch for theophylline

Sequence	apparent Kd [1]	apparent Kd [2]	apparent Kd [3]	apparent Kd [4]
AAACGUUGCUCAGAUACCAGACAUGAGGAUCACCCAUGUACCAAGGUAAAGAAAUAACGUGUCCCUUGGCAGCUGAGCAACGAAA	11 nM	113 nM	–	–
ACACACAUGAGGAUCACCCAUGUAAUAGAUACCAGUGACGCGGUGCACCCUUGGCAGCUGCUGCUGAGUGAUGGUUCCCUCGGAA	21.1 nM	34.7 nM	–	–
AACAUGAGGAUCACCCAUGUUUUAUGGGAUACCAGAGACGAAAGUCUCCCUUGGCAGCCCAAGCUGCUCCAUACGAAAGUAUGGU	–	–	14.3 nM	14 nM
AACAUGAGGAUCACCCAUGUAAUAUGGGAUACCAGAGACGAAAGUCUCCCUUGGCAGCCCAAGCUGCUCCAUACGAAAGUAUGGU	–	–	65.2 nM	18 nM
GUGGAGACAUGAGAUACCAGUCUCUUUAACAUGAGGAUCACCCAUGUAAUGCUCCUCGGAGACCCUUGGCAGCUCAGUAUGAUGA	39.9 nM	157 nM	–	–
AGCCCUGUGCUAGAUACCAGCUACAUGAGGAUCACCCAUGUGCGUCAGAAAUGACUGUGUAGCCCUUGGCAGCUAAAUGCAUGUA	11.8 nM	28 nM	–	–
UUUGAUAGGACAGAUACCAGCGUGUUAUAGAACAUGAGGAUCACCCAUGUAGUGAUCAAGCGCCCUUGGCAGCUGGUUUGUUAGG	–	–	229 nM	395 nM
UUGGUACGACAGCUCAUAUAAGCAUGUGAUACCAGACUGGAAACAGUCCCUUGGCAGCACUUUACAUGAGGAUCACCCAUGUCGG	221 nM	191 nM	–	–
ACAUGAGGAUCACCCAUGUCACGGCACGAUACCAGCUGAUCCGGUGGCCCUUGGCAGCGUCACGUUUGGUCCCGCGGAUGACACG	–	–	64.3 nM	60.4 nM
ACACAUGAGGAUCACCCAUGUCCAAUAGAUACCAGUGAUACGGUGCACCCUUGGCAGCUGUUGCUGAGUGAUGGUUCCCUCGGAA	–	–	125 nM	164 nM
GGUAUUGGAACAGAUACCAGUAUCUGUUGAUCCUACAUGAGGAUCACCCAUGUUAGAAAGUACCCUUGGCAGCUGUAAUAAUGCC	48.1 nM	81.6 nM	–	–
GCAAUACAUGAGGAUCACCCAUGUGCAGAUACCAGAGGUGUAUGCCUCCCUUGGCAGCUGCGACGCUCUGGCAUCUUGUGGGAUG	–	–	51.8 nM	48.8 nM
AAUGAACAUGAGGAUCACCCAUGUCGUGAUACCAGCCGUAAGAGUGGCCCUUGGCAGCGCCAUGAGGACAACAACAUACAUGAGG	–	–	24.3 nM	27 nM
AUAACAUGAGGAUCACCCAUGUAGAGUGAUACCAGACUACGUAAUGUCCCUUGGCAGCACAAGUAAAGUUACGAAUAAUGAUAGA	–	–	179 nM	50.8 nM
AUCGUACCUGAGGAUACCAGCAUGUGAUCAUAACAUGAGGAUCACCCAUGUAAUCAGUGAUGCCCUUGGCAGCUUGGUCGGUACA	–	–	51.6 nM	26.4 nM
AUAACAUGAGGAUCACCCAUGUAAGCAGAUACCAGCUAGGAAACUAGCCCUUGGCAGCUGCAAUCAUGGGUGUGGUAUCUGCUAA	28.2 nM	39.7 nM	–	–
AGCGACAUGCGUGAUACCAGCUACAUGAGGAUCACCCAUGUAAGUAGGAAACUACUGUGUAGCCCUUGGCAGCACAAUGCAUGUC	19.8 nM	43.5 nM	–	–
ACGUCCGGAUUGAUCGUGGGCAUGGUCGAUACCAGUAUUUUAAUCUACCCUUGGCAGCGACAUGAGGAUCACCCAUGUGCGAUGA	16.9 nM	42.6 nM	–	–
ACAUGAAGAACAGCGGUGGGCGCGCUCGAUACCAGUAUUUUAACCUACCCUUGGCAGCGACAUGAGGAUCACCCAUGUGAGAUGA	17.3 nM	26.9 nM	–	–
AUCUCGUUCAAUAUACCGCCUUGACUAGAUACCAGCAUGGACCCAUGCCCUUGGCAGCUGGACAUGAGGAUCACCCAUGUUUCAG	–	–	12.4 nM	14.6 nM
GACAUGAGGAUCACCCAUGUAUUGGGUGAUACCAGCCUGAAUCAUGGCCCUUGGCAGCACCGCGCUAACUUUAUGUUUGCGAACC	–	–	49.7 nM	160 nM
UGGUACAUGAGGAUCACCCAUGUUCCAGAUACCAGUGUCCCGCUGCACCCUUGGCAGCUGGUGGCACAUGAGGAUCACCCAUGUG	15 nM	17.1 nM	–	–
AGCCCAUUACAUGAGGAUCACCCAUGUGAUACCAGUCAGGAAACUGACCCUUGGCAGCGCAUGAGGAUCACCCAUGCGCUGGGCA	12 nM	11.4 nM	–	–
CAGCCUGGUUGGUAAAUCCCUCAUCGUGAUACCAGUCGAGUGAUCGACCCUUGGCAGCACAUGAGGAUCACCCAUGUGCUCGUAU	25.1 nM	23.1 nM	–	–
ACAUGAGGAUCACCCAUGUUCCUCGCCGAUACCAGUGAAGAAGAACGCCCUUGGCAGCGGAAAGAAUAUAUUGGAGAUGAUAUAU	219 nM	316 nM	–	–
GAGCUGAUGUAGAGCGAAUAUUCGAGAGAUACCAGUACAGAAAUGUACCCUUGGCAGCUCAACUUUACAUGAGGAUCACCCAUGU	13.7 nM	25 nM	–	–
